# Screens: PubChem BioAssay, several laboratories
# In the library only some 8.9% were active in any assay of this set; here they are far more common.
# MT stabilize HCS = microtubule stabilization, imaging screen; HeLa tubulin immunostaining HCS, 24 h; share of cells brighter than vehicle mean+2SD; 200,000 tested, 0.83% active; % tubulin-high responders, % at 10 µM;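 active means plate Z-score above 3 for both tubulin-high and condensed-nucleus cell shares, with cell loss under 80%, at 10 µM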;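 further: anti alpha tubulin signal scored within the nucleus-defined area of each cell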
# b-catenin transl = beta-catenin nuclear translocation modulation; HeLa beta-catenin nuclear translocation, immunofluorescence imaging; nuclear translocation activity, % at 5 µM; 190,000 tested, 0.3% active; AID 1665;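 active means nuclear translocation activity above 50% at 5 µM, with a well cell count of 50 or more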;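 further: per-cell ratio of nuclear to cytoplasmic median beta-catenin stain intensity; plate controls were DMSO negative control for no effect and GSK-3 inhibitor IX positive control for full effect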
#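 Test system: HeLa cells, endogenous beta-catenin; Compound: single 5 µM dose plus 0.02–20 µM confirmation series; Times: compound exposure 24 h at 37°C; Signal: fluorescence imaging of beta-catenin antibody stain plus DAPI; Read-out: % activation, nuclear-to-cytoplasmic median beta-catenin signal ratio per cell.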
# L major viab = reduces viability of Leishmania major promastigotes | resazurin fluorescence viability | inhibition, % at 10 µM | 200,000 tested, 9% active | AID 1063; in the data active means inhibition above about 50%;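 further: promastigotes grown with compound for 44 hours at 28 °C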
# HSV augment = increases HSV replication in cells | 220,000 tested, 0.005% active | HSV replication augmentation in cells, fold increase | maximum fold increase; in the data active means maximum fold increase above about 1.5; tested in PC3 cells
# Dynein transport = blocks dynein driven cargo transport along microtubules; 220,000 tested, 0.47% active; AID 1381; z-score, hits read low; 3617.4 mouse cells, GR-EGFP nuclear translocation imaging; test concentration mostly 20 µM; stimulated with dexamethasone, 1 µM; active compounds read low;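 active means plate z-score of nuclear minus cytoplasmic receptor signal below a set negative limit, without overly bright fluorescence or cell loss, cut at about -3.5 in these data, passing the limit was not always enough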;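 further: z-score of nuclear minus cytoplasmic ring GR-EGFP intensity difference per well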
#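 Also added – dexamethasone, 1.0 µM final · Buffer or medium – tet-free, stripped-serum medium · Schedule – induction 48 h, compound 1 h, agonist 30 min · Detection – formaldehyde fixation, Hoechst nuclear stain, 10x automated fluorescence imaging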
# * = called active by the depositor; i = inactive; / = not tested or not shown.
SMILES,MT stabilize HCS,b-catenin transl,L major viab,HSV augment,Dynein transport
COC(=O)c1cc2sccc2n1Cc1nc(-c2cccc(Cl)c2)oc1C,3,/,64*,i,-0.65
O=C(NCc1cccnc1)c1cc(Sc2ccccc2Cl)nc2ccccc12,4,1,78*,i,-0.085
Cc1cc2oc(=O)cc(CN3CCN(C/C=C/c4ccccc4)CC3)c2cc1O,3,0,100*,i,-0.055
N#CC1=C(SCC(N)=O)NC(=O)CC1c1ccccc1Cl (stereo not given),3,/,-9,i,-0.64
Cc1cccc(C(=O)N[C@H](C(=O)Nc2nc(C)cs2)C(C)C)c1,2,/,64*,i,-0.56
CC1=C(C(=O)NCCc2ccc(C)cc2)C2(CCC(C)CC2)OC1=O (stereo not given),2,5,-3,i,-0.6
c1ccc(-n2cc(CN3CCCC(CN4CCCC4)C3)c(-c3ccc4c(c3)OCO4)n2)cc1 (stereo not given),3,0,100*,i,-0.36
O=C(O)c1ccccc1C(=O)c1ccc2c(c1)N(Cc1cccc(F)c1)C(=O)CO2,2,-2,38,i,0.27
Cc1ccc(C(=O)C(C)N(C(=O)c2ccc(Cl)cc2Cl)N2C(=O)CCCC2=O)cc1 (stereo not given),4,1,25,i,1.1
Cc1ccccc1C(=O)NC1CCN(Cc2nnnn2CCc2ccccc2)CC1,3,/,2,i,2.4
O=C(NCc1cccnc1)c1nc(-c2ccc(C(F)(F)F)cc2)no1,5,-1,0,i,-0.43
CC1(C)C2CCC(C2)C1(C)NC(=O)CNC1CCCCC1 (stereo not given),2,0,0,i,0.56
CCOc1cc(C)c(S(=O)(=O)Nc2ccc(F)cc2)cc1C,4,/,58*,i,2.2
CCOC(=O)N/N=C/c1cc(C)n(-c2cccc3ccccc23)c1C,21*,9,9,i,0.49
CC(C)OCC(O)CN1CCN(CC(O)COc2ccc3c(c2)OCO3)CC1 (stereo not given),3,-1,-5,i,-0.18
O=[N+]([O-])c1cc(C(F)(F)F)ccc1NCCCCNS(=O)(=O)c1ccc(Cl)cc1,2,-1,24,i,-0.17
COc1ccc(C(=O)NNC(=O)C(NC(=O)c2ccccc2NC(=O)c2ccco2)C(C)C)cc1 (stereo not given),3,0,67*,i,0.13
COCCCNCCOCCOc1ccc(C)cc1Br,2,-2,90*,i,0.9
CCOC(=O)C(=O)N1CCN(CC)CC1,2,-2,-8,i,0.071
COc1cc(NC(=O)CCc2ccccc2)nc(OC)n1,4,-1,0,i,-0.0011
COc1cc(C(=O)NCC(c2cccnc2)N2CCN(c3ccccc3)CC2)cc(OC)c1OC (stereo not given),3,0,67*,i,-0.076
CCOC(=O)N1CCN(S(=O)(=O)c2cccs2)CC1,4,/,-7,i,-0.071
O=C(Cc1ccc(-c2ccccc2)cc1)NCc1ccccc1,6,55*,-2,i,-0.16
CC(c1ccccc1)N1C(=O)c2ccccc2C1(O)Cc1ccccc1 (stereo not given),2,0,17,i,-0.73
COc1ccc(C(=O)N2CCN(c3cccc(Cl)c3)CC2)cc1,2,-2,-1,i,0.31
SMILES,MT stabilize HCS,b-catenin transl,L major viab,HSV augment,Dynein transport
CC1CCN(CCOc2ccccc2-c2ccccc2)CC1,3,0,20,/,-0.85
O=C(O)CCn1c(SCc2cccc3ccccc23)nc2ccccc21,2,-9,5,i,-0.00072
c1ccc2c(c1)CC/C2=N/Nc1nc2ccccc2[nH]1,6,0,100*,i,-0.59
CSc1nc(SCC(=O)NCc2ccco2)c2c3c(sc2n1)COC(C)(C)C3,35*,-1,-1,i,-0.31
O=C(NC(NCc1cccnc1)C(Cl)(Cl)Cl)c1cccc2ccccc12 (stereo not given),2,2,84*,i,1.4
Cc1ccc(S(=O)(=O)NCCC(c2ccc(F)cc2)c2ccco2)cc1 (stereo not given),1,-1,56*,i,-0.15
COc1cc2c(C(=O)N3CCN(C)CC3)c(C)n(-c3ccccc3)c2cc1Br,4,0,12,i,-0.65
N#CCCN(Cc1cccnc1)C(=O)Nc1ccc(Cl)c(Cl)c1,2,1,95*,i,0.53
O=[N+]([O-])c1cc(C(F)(F)F)ccc1NCCNC(=S)Nc1ccc(Cl)cc1,0,-1,101*,i,-0.12
CCn1c(=O)c(-c2ccccc2)c(O)c2ccccc21,8,2,-4,i,1
